# The list is not random: actives were taken first. Their share in the collection is about 1.4%.
# MT1-MMP act inh: blockers of MT1-MMP proenzyme processing, primary screen, HT1080 RFP-PRO-GFP cells, GFP/RFP fluorescence; AID 651647, 2012; 360,000 tested, 0.061% active; GFP/RFP ratio fluorescence, overnight; percent of plate control window, DMSO zero; Matrix metalloproteinase-14 (Homo sapiens), P50281; GFP/RFP ratio change, % at 20 µM;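 active = GFP/RFP ratio change of at least 30% with cell ATP level not reduced by more than half and red fluorescence within 50% of control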
#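 Test system: HT1080 cells expressing an RFP-PRO-GFP fluorescent reporter construct / Compound dosing: single-point 20 µM compound, 1% DMSO / Schedule: cells overnight before dosing, compound overnight, 37 °C, 5% CO2 / Evaluation: GFP/RFP fluorescence ratio / Control set: DMSO and RFP-L50D-GFP cell wells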
# H9c2 TAG inh: inhibitors of triacylglycerol accumulation, primary screen, cell-based, uHTS, fluorescence, H9c2; H9c2 cells, Nile Red lipid (TAG) fluorescence; cells loaded with 200 µM oleic acid; inhibition, % at 12.5 µM; 230,000 tested, 0.66% active; AID 651582, 2012;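 active = pattern-corrected inhibition of lipid staining of at least 50% with the nuclear-stain viability signal not falling by more than 50%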;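 also: 0% = DMSO wells and 100% = triacsin C control wells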
# DDE Tn7 FP inh: inhibitors of Tn7 peptide binding to fibrin DD(E), primary screen, biochemical, fluorescence polarization, human fibrin, Tn7 probe; Fibrinogen beta chain (Homo sapiens), P02675; FP displacement of FITC-Tn7 peptide from fibrin DD(E); 0% = median of compound wells per plate; inhibition, % at 8.3 µM; 370,000 tested, 0.13% active; AID 720508, 2013;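 active = inhibition above the mean of compounds falling within the control limits plus 3 SD of them, cut at about 14% in these data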;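 also: 0% = plate median of compound wells and 100% = 10 µM Aha-Tn7 peptide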
# Target sequence (P02675 whole entry, looked up): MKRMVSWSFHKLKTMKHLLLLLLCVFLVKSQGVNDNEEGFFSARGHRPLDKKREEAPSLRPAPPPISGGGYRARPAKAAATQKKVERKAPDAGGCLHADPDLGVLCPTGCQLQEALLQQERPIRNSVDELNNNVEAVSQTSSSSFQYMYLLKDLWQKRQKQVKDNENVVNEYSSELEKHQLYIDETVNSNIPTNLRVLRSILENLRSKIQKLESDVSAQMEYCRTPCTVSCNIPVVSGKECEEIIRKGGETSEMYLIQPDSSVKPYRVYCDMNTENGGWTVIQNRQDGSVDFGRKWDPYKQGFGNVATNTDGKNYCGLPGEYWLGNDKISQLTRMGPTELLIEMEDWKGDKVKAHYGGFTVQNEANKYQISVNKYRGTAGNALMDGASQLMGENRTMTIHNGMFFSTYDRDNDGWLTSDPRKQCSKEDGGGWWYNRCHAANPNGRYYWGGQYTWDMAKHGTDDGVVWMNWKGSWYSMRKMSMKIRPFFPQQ
#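 Assay system: human fibrin DD(E) protein / Input: 2 µM fibrin DD(E) / Benchmarks: high control of 10 µM Aha-Tn7 peptide / Measured by: fluorescence polarization of the labelled Tn7 tracer / Medium: Tris buffer with calcium and detergent, pH 7.8 / Timing: 10 min compound pre-incubation, 3 h probe incubation at room temperature / Repeats: one replicate per compound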
# Cardio protect: cardioprotection against H2O2-induced cell death, primary screen, uHTS, H9c2 cells, ATPLite luminescence | H9c2 cardiomyocytes, H2O2 injury protection, 2 h | 360,000 tested, 0.63% active | protection from H2O2 cell death, % at 20 µM;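 active = compounds giving at least 50% protection of heart cells from peroxide-induced death in the single-dose screen, raw or plate-pattern-corrected value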;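 also: 0% = DMSO wells with peroxide and 100% = DMSO wells without peroxide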
# Tn6 DDE FP: inhibitors of Tn6 peptide binding to fibrin DD(E), primary screen, biochemical, fluorescence polarization, human fibrin, Tn6 probe | AID 720509, 2013 | Fibrinogen beta chain (Homo sapiens), P02675 | inhibition, % at 8.3 µM | Fibrin DD(E) TRITC-Tn6 fluorescence polarization displacement | 370,000 tested, 0.21% active;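 active = inhibition above a per-campaign cutoff: mean of compounds within control limits plus 3 SD, cut at about 15% in these data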;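 also: 0% = median of all compound wells on the plate and 100% = blocking peptide control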
# DAGLB inhibitor: DAGLB lipase inhibitors, primary screen, biochemical, fluorescence, HTS | HEK293T DAGLB membrane lysate, EnzChek fluorogenic substrate | Diacylglycerol lipase-beta (Homo sapiens), Q8NCG7 | 340,000 tested, 0.059% active | inhibition, % at 5.17 µM; in the data active = inhibition above about 34%;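 also: 0% = enzyme with vehicle and 100% = wells lacking enzyme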
# DAGLB inh conf: DAGLB lipase inhibitors, retest, confirmation, biochemical, fluorescence, HEK293T membranes; shares compounds with DAGLB inhibitor; inhibition, % at 5.17 µM; 190 tested, 73% active; HEK293T DAGLB membrane lysate, EnzChek fluorogenic substrate;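 active = mean inhibition over triplicate wells above a set limit taken from the primary lipase screen, cut at about 34% in these data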;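 also: 0% = DAGLB with DMSO and 100% = wells lacking DAGLB enzyme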
# * hit, by the source's call; . = no result given.
SMILES,MT1-MMP act inh,H9c2 TAG inh,DDE Tn7 FP inh,Cardio protect,Tn6 DDE FP,DAGLB inhibitor,DAGLB inh conf
Cc1ccc2c(c1)[C@H]1[C@H](CO2)[C@H](c2ccccc2)[C@]2(C)C(=O)N(Cc3ccc(Cl)cc3)CC(=O)N12,-3,13,-7,-2,-8,-11,.
COc1ccc2nc(Nc3nc(CSc4nc5ccccc5[nH]4)cc(=O)[nH]3)nc(C)c2c1,2,.,-14,70*,4,2,.
Cc1cc(C)c2c(N)c(C(=O)N/N=C/c3ccccc3)sc2n1,7,-2,-8,27,-7,1,.
C/C(Cl)=C/Cn1c(NCCCn2ccnc2)nc2c1c(=O)[nH]c(=O)n2C,-1,-11,0,-8,-5,2,.
COc1ccc(NC(=S)NNc2ccc(S(=O)(=O)Nc3ccccc3C(=O)O)cc2[N+](=O)[O-])cc1,10,-4,5,-4,3,43*,48*
COc1cc(C2c3cc4c(cc3OC(NNC(N)=O)C2C)OCO4)cc(OC)c1OC (centres undefined),13,46,1,-3,-4,0,.
COc1ccc(OC)c2cc3ccccc3cc12,-29,-5,18*,-15,-2,-2,.
O=C(CN1CC(=O)Oc2ccccc21)OCC(=O)c1ccccc1,4,.,7,43,-1,3,.
O=C1c2ccccc2C(=O)c2c1cccc2N1CCCC1,25,.,-3,-1,4,36*,39*
CN(C(=O)c1cccc(NC(=O)Cc2cccc(NC(=O)C3CCN(C(=O)C4CCC4)CC3)c2)c1)C1CC1,-1,14,-8,-8,0,-3,.
C/C(=N\Nc1ccc(S(=O)(=O)Nc2ccc(Cl)cc2)cc1[N+](=O)[O-])c1ccc(N2CCOCC2)cc1,9,.,-4,-8,-2,4,.
O=c1c2ccccc2n(Cc2ccco2)n1[C@@H](Cc1ccccc1)Cn1cc(C2CCCC2)nn1,.,.,9,.,8,.,.
Cc1ccc(C)c(NC(=O)CN2C(=O)NC(CCc3ccccc3)C2=O)c1 (centres undefined),3,1,0,6,-3,-1,.
Nc1nc(-c2ccccc2)c(N=Nc2ccc(Cl)cc2)s1,27,.,1,-4,-10,51*,84*
COc1cc(C2c3cc4c(cc3C(O)C3COCC23)OCO4)cc(OC)c1OC (centres undefined),.,25,3,1,-4,0,.
CCCC[C@@H]1C(=O)N2N=Cc3cc(C)c(C)cc3[C@H]2N2N=Cc3cc(C)c(C)cc3[C@@H]12,.,.,-7,.,-8,.,.
CCc1ccc(S(=O)(=O)/N=C2\C=C(Nc3cccc(C(=O)O)c3)C(=O)c3ccccc32)cc1,15,.,-1,-22,1,47*,30
O=S1(=O)C=CCN1Cc1cn(Cc2ccc(F)cc2)nn1,.,.,0,.,-3,.,.
Cc1ccc(NC(=O)c2cc(=O)c3ccccc3o2)cc1S(=O)(=O)N1CCCCC1,2,13,6,16,-4,-1,.
CCC[C@H]1[C@@H](NC(=O)c2cccc(C)c2)CC[C@@]23CCCN2C(=O)CCC[C@@H]13,.,.,0,.,-5,.,.
O=c1ccc2ccccc2c2ccccc12,4,.,2,-11,-1,.,.
Cc1ccc(NC2=C(Cl)C(=O)OC2OC(=O)c2ccco2)cc1C (centres undefined),0,4,-11,8,0,39*,36*
N#CCC[C@H]1CC[C@]2(CCCN(C(=O)c3ccco3)C2)O1,.,.,0,.,0,.,.
CCCN1Cc2cccc(C(N)=O)c2C1=O,-2,-13,-3,59*,5,-4,.
O=C1CC(c2ccccc2)=C(c2ccccc2)C1,-1,5,-1,-1,6,71*,-5
SMILES,MT1-MMP act inh,H9c2 TAG inh,DDE Tn7 FP inh,Cardio protect,Tn6 DDE FP,DAGLB inhibitor,DAGLB inh conf
Cc1ccc(Nc2nnc(SCc3nc4ccccc4c(=O)[nH]3)s2)cc1,-2,-24,3,2,-9,60*,50*
CCN(CC)c1ccc(C(=C2C=CC(=[N+](CC)CC)C=C2)c2ccccc2)cc1,-34,141,-1,-21,-11,-13,.
COc1ccc(C(=O)OCCCN(C)C2CN(Cc3cn(Cc4ccccc4F)nn3)S(=O)(=O)C2)cc1OC (centres undefined),.,.,-1,.,-3,.,.
O=C(NCCc1cn[nH]c1)c1ccc2oc(CCc3ccccc3)nc2c1,-1,22,1,0,12,-3,.
CCc1ccc(S(=O)(=O)/N=C2\C=C(Nc3ccc(O)cc3)C(=O)c3ccccc32)cc1,-6,.,.,-16,.,40*,51*
O=C(NC(C(=O)N/N=C/c1c2ccccc2cc2ccccc12)c1n[nH]c(=O)c2ccccc12)c1ccccc1 (centres undefined),-12,.,8,33,-1,40*,38*
O=C1C(Nc2ccc(O)cc2)=C/C(=N/S(=O)(=O)c2cccs2)c2ccccc21,-13,125,3,-29,-11,37*,44*
O=C(CSc1nc2ccccc2o1)N1CCCC1,2,3,-1,10,5,49*,1
O=S(=O)(O)c1cccc(N=Nc2c(O)ccc3ccccc23)c1,21,-3,-2,0,-13,37*,37*
Cc1ccc(NC2=C/C(=N\S(=O)(=O)c3cccs3)c3ccccc3C2=O)c(C)c1,20,154,.,-22,.,50*,53*
COc1cc(C(CCN2CCCC2)c2c(OC)cc(OC)c3c(C)cc(=O)oc23)cc(OC)c1OC (centres undefined),3,23,-1,2,0,-3,.
COc1ccc(C=NNc2ccc(S(=O)(=O)Nc3ccccc3C(=O)O)cc2[N+](=O)[O-])c(OC)c1,27,6,.,-4,.,43*,43*
Cc1ccc(NC2=C(Cl)C(=O)OC2OC(=O)c2ccco2)c(C)c1 (centres undefined),3,.,12,3,9,36*,33
O=[N+]([O-])c1cc([N+](=O)[O-])c2oc(-c3ccccc3)c(Br)c2c1O,-1,.,.,-17,.,37*,37*
CCCCN(C)C(=O)CCCCn1c(=O)[nH]c2cc(OCC)c(OCC)cc2c1=O,-2,51*,2,10,-2,2,.
O=C1CCCC2=C1C(c1ccccc1)CC(=O)N2c1ccccc1 (centres undefined),0,-28,-2,14,-4,-3,.
